# Assay results taken from publication PMC5692558 (Proceedings of the National Academy of Sciences of the …, 2017).
# Where a chain is given by its changes, count along the chain named. In names and notes the source's numbering stands. Entries after “also recorded” stand apart in the source; their conditions may differ.
# T1: STAC2 tandem SH3 domains (residues 296–411) (human, UniProt Q6ZMT1 296-411)
# T1 sequence (looked up): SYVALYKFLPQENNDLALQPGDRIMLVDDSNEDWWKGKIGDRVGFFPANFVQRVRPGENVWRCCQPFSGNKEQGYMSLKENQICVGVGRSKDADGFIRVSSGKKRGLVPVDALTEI
# T2: STAC1 tandem SH3 domains (residues 288–402) (human, UniProt Q99469 288-402)
# T2 sequence (looked up): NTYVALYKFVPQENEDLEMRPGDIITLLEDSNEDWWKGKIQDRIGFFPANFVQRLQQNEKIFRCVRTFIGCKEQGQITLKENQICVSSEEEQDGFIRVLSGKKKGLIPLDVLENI
# T3: STAC3 tandem SH3 domains (residues 245–364) (human, UniProt Q96MF2-1 245-364)
# T3 sequence (looked up): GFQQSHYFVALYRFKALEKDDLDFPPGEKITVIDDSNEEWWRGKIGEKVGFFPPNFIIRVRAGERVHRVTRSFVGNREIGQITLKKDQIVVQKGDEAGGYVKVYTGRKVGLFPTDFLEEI
# T4: STAC2 tandem SH3 domains with Gln-306 mutated to Leu (human, UniProt Q6ZMT1 296-411, Gln-306 to Leu)
# T4 sequence (looked up): T1 sequence (looked up) with Q11L
# B1: deletion of both SH3 domains: truncated STAC3 missing both SH3 domain (1–244) (protein, UniProt Q96MF2 1-244, looked up, fragment)
# chain: MTEKEVLESPKPSFPAETRQSGLQRLKQLLRKGSTGTKEMELPPEPQANGEAVGAGGGPIYYIYEEEEEEEEEEEEPPPEPPKLVNDKPHKFKDHFFKKPKFCDVCARMIVLNNKFGLRCKNCKTNIHEHCQSYVEMQRCFGKIPPGFHRAYSSPLYSNQQYACVKDLSAANRNDPVFETLRTGVIMANKERKKGQADKKNPVAAMMEEEPESARPEEGKPQDGNPEGDKKAEKKTPDDKHKQP
# B2: W284S: STAC3 disease mutation linked to Native American myopathy (protein)
# chain: MTEKEVLESPKPSFPAETRQSGLQRLKQLLRKGSTGTKEMELPPEPQANGEAVGAGGGPIYYIYEEEEEEEEEEEEPPPEPPKLVNDKPHKFKDHFFKKPKFCDVCARMIVLNNKFGLRCKNCKTNIHEHCQSYVEMQRCFGKIPPGFHRAYSSPLYSNQQYACVKDLSAANRNDPVFETLRTGVIMANKERKKGQADKKNPVAAMMEEEPESARPEEGKPQDGNPEGDKKAEKKTPDDKHKQPGFQQSHYFVALYRFKALEKDDLDFPPGEKITVIDDSNEESWRGKIGEKVGFFPPNFIIRVRAGERVHRVTRSFVGNREIGQITLKKDQIVVQKGDEAGGYVKVYTGRKVGLFPTDFLEEI
# modifications: left off: His6, end not stated, cleaved | maltose-binding protein, end not stated, cleaved
# B3: STAC3: human STAC3 isoform a (NP_659501.1) (protein)
# chain: T3 sequence (looked up)
# modifications: left off: His6, end not stated, cleaved | maltose-binding protein, end not stated, cleaved
# Assays:
# STAC3 W284S = assay: ITC, II–III loop with STAC3 W284S; type: binding, human; details: 25 °C, pH 7.4, NAM mutant W284S
# human CaV1.2 = assay: CaV1.2 inactivation; type: cell-based; details: Xenopus oocytes, two-electrode voltage clamp, Ba^2+ or Ca^2+ solution
# In short: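 Human CaV1.2 α1c (splice variant a1c77) cRNA (8.2–10.9 ng) was co-injected with rabbit β1 (11.7–15.5 ng), with optional rabbit α2δ (11.7 ng) and human STAC3 isoform a (9.8–13.0 ng). Oocytes were held at 18 °C in OR3 (pH 7.6) and recorded 3–4 d later. BAPTA was pre-injected; perfusate was 40 mM Ba2+ or Ca2+, pH 7.4. P/4 leak subtraction; two-tailed unpaired t test.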
# stac^−/− myotubes = details: ref [16], cited from earlier work
# [1] = tested on: skeletal muscle CaV1.1 complex; details: STAC3 W284S; ref [18]; listed as NAM mutation; cited from earlier work
# [2] = molecular target: T1, STAC2 tandem SH3 domains (residues …); assay: ITC
# [3] = molecular target: T2, STAC1 tandem SH3 domains (residues …); assay: ITC
# [4] = molecular target: T3, STAC3 tandem SH3 domains (residues …); assay: ITC
# CaV1.2 = details: ref [15]; cited from earlier work
# [5] = molecular target: T4, STAC2 tandem SH3 domains with Gln-306 …; assay: ITC
molecule,measurement,setting,value
"CaV1.1 728–775: fragment 728–775 of the CaV1.1 II–III loop (core II–III loop) (NVNEVKDPYPSADFPGDDEEDEPEIPLSPRPRPLAELQLKEKAVPIPE; left off: His6, end not stated, cleaved | maltose-binding protein, end not stated, cleaved)",interaction detected by ITC,STAC3 W284S,no longer able to detect an interaction
same,interaction detected by ITC,STAC3 W284S; listed as II–III loop peptide,decreases the affinity to levels below detection
"IPRAAA: mutation at the binding interface tested for CaV1.2 inactivation (NVNEVKDPYPSADFPGDDEEDEPEAALSPAPRPLAELQLKEKAVPIPE; left off: His6, end not stated, cleaved | maltose-binding protein, end not stated, cleaved)",effect on slowing of CaV1.2 inactivation induced by STAC3,human CaV1.2,neither mutations at the binding interface (W284S or IPRAAA) nor an outright deletion of both SH3 domains affected the slowing of inactivation
B1,effect on slowing of CaV1.2 inactivation induced by STAC3,human CaV1.2,neither mutations at the binding interface (W284S or IPRAAA) nor an outright deletion of both SH3 domains affected the slowing of inactivation; also recorded: still resulted in slower inactivation
B2,effect on slowing of CaV1.2 inactivation induced by STAC3,human CaV1.2,neither mutations at the binding interface (W284S or IPRAAA) nor an outright deletion of both SH3 domains affected the slowing of inactivation
same,effect on EC coupling,stac^−/− myotubes; STAC3 W284S (NAM mutation),diminished EC coupling; also recorded: large reduction in EC coupling
same,effect on depolarization-induced calcium release,"stac^−/− myotubes; reconstituted stac^−/− myotubes, [17]",drastic reduction in depolarization-induced calcium release
same,recruitment of STAC3 into the skeletal muscle CaV1.1 complex / interaction with CaV1.1,[1],did not appear to abolish the interaction between CaV1.1 and STAC3
"NVNEVKDPYPSADFPGDDEEDEPEIPLSPRPRPLAELQLKEKAVPIPE (domain or fragment, human, UniProt Q13698 728-775, looked up) [CaV1.1 728–775 (core II–III loop)]",Kd,[2],1.85 µM
same,fold higher affinity than STAC2,[3],~2.4 fold
same,fold higher affinity than STAC2,[4],~2.2 fold
B3,effect on inactivation of CaV1.2,CaV1.2,dramatic reduction in the speed of inactivation
"EDEPEIPLSPRPRP (peptide, UniProt Q13698 747-760, looked up) [CaV1.1 747–760 (minimal peptide)]",fold lower affinity than wild type,[5],~2 fold
same,Kd,[4],10.6 µM
